Reference: ChEMBL document CHEMBL4351015, “Design, synthesis and biological evaluation of 3-(imidazo[1,2-a]pyrazin-3-ylethynyl)-2-methylbenzamides as potent and selective pan-tropomyosin receptor kinase (TRK) inhibitors” (Eur J Med Chem, 2019)
pIC50: −log10 of the molar value.

Tests used:
[1] = Ratio of drug concentration in brain to blood of Sprague-Dawley rat at 25 mg/kg, po administered via gavage incubated for 2 hrs by LC/MS-MS analysis; type: ADME, organism-based; settings: brain and blood, read-out: BBR
[2] = Drug concentration in Sprague-Dawley rat brain at 25 mg/kg, po administered via gavage incubated for 8 hrs by LC/MS-MS analysis; type: ADME, organism-based; settings: read-out: Ct
[3] = Drug concentration in Sprague-Dawley rat brain at 25 mg/kg, po administered via gavage incubated for 2 hrs by LC/MS-MS analysis; type: ADME, organism-based; settings: read-out: Ct
[4] = biological target: High affinity nerve growth factor receptor (Homo sapiens, UniProt P04629); test: Inhibition of recombinant human His-tagged TrkA catalytic domain (441 to 796 residues) expressed in baculovirus expression system using tyr 01 as substrate incubated for 1 hr by Z'-Lyte assay
Chain of High affinity nerve growth factor receptor (P04629 whole entry, the tested form may be a part): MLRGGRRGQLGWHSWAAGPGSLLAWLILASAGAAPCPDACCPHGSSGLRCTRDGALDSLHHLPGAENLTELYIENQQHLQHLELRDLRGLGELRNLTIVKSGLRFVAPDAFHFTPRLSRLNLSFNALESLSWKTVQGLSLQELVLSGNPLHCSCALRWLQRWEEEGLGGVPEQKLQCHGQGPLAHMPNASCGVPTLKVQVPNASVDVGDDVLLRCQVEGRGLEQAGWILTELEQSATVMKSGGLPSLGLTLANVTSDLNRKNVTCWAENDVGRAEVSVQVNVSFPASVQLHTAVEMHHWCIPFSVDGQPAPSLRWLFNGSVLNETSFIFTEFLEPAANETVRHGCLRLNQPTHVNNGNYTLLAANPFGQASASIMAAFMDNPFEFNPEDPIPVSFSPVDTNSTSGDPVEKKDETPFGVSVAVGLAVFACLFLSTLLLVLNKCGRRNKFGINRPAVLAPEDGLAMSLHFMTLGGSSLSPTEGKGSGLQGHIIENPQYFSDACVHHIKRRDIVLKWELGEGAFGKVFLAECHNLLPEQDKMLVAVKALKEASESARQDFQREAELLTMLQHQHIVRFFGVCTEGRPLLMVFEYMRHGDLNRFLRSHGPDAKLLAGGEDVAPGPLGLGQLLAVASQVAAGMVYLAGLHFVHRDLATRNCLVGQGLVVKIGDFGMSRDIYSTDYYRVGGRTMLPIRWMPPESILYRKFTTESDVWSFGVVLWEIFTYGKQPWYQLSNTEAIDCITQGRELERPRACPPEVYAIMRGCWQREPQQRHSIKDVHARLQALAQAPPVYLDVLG

[5] = biological target: T1, BDNF/NT-3 growth factors receptor (Homo sapiens, UniProt Q16620); test: Inhibition of recombinant human His-tagged TrkB catalytic domain (526 to 838 residues) expressed in baculovirus expression system using tyr 01 as substrate incubated for 1 hr by Z'-Lyte assay
Target sequence in this assay (Q16620 whole entry, the tested form may be a part): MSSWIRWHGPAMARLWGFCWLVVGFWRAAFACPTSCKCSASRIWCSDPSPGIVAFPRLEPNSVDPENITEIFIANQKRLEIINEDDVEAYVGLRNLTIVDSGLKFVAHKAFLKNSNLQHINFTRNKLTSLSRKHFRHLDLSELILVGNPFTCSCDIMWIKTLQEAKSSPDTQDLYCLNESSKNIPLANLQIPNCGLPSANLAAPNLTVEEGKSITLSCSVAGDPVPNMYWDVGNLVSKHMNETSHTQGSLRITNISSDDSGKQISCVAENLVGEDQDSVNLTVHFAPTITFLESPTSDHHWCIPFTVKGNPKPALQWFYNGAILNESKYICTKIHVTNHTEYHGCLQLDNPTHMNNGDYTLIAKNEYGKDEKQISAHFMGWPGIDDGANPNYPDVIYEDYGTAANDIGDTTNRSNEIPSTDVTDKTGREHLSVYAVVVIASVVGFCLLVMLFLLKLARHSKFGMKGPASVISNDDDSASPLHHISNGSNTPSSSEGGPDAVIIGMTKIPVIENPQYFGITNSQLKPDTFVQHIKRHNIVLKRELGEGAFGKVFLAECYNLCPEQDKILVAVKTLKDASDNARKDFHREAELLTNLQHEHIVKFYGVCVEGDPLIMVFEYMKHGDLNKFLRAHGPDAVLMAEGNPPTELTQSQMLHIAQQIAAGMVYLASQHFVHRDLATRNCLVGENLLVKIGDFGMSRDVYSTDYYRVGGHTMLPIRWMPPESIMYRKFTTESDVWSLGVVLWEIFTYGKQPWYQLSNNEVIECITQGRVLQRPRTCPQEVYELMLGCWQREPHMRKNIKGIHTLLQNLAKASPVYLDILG

[6] = biological target: NT-3 growth factor receptor (Homo sapiens, UniProt Q16288); test: Inhibition of recombinant human His-tagged TrkC cytoplasmic domain (510 to 825 residues) expressed in baculovirus using tyr 01 as substrate incubated for 1 hr by Z'-Lyte assay
Chain of NT-3 growth factor receptor (Q16288 whole entry, the tested form may be a part): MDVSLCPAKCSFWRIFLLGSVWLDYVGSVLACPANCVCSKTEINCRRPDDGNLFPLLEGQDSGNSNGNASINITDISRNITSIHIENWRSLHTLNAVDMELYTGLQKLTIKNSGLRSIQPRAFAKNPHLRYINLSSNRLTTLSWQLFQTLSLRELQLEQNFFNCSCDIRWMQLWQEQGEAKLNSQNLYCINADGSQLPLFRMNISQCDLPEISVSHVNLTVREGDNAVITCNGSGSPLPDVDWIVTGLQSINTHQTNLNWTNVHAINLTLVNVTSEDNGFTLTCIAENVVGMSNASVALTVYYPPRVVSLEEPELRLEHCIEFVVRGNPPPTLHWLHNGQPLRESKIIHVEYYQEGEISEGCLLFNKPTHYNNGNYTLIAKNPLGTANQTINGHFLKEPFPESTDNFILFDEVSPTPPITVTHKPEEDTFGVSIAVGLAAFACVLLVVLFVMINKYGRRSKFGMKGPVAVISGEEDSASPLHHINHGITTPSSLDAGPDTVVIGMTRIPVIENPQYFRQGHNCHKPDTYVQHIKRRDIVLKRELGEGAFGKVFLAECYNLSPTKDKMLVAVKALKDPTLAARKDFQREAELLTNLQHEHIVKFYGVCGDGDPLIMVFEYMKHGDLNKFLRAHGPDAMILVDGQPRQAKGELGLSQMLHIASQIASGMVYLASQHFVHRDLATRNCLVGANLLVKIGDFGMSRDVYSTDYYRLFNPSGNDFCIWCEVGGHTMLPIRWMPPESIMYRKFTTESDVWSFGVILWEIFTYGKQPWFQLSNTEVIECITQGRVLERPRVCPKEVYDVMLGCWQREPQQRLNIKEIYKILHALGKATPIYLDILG

[7] = biological target: Tyrosine-protein kinase ABL1 (Homo sapiens, UniProt P00519); test: Inhibition of recombinant full length human His-tagged ABL1 expressed in baculovirus infected insect cells using tyr 02 as substrate incubated for 2 hr by Z'-Lyte assay
Chain of Tyrosine-protein kinase ABL1 (P00519 whole entry): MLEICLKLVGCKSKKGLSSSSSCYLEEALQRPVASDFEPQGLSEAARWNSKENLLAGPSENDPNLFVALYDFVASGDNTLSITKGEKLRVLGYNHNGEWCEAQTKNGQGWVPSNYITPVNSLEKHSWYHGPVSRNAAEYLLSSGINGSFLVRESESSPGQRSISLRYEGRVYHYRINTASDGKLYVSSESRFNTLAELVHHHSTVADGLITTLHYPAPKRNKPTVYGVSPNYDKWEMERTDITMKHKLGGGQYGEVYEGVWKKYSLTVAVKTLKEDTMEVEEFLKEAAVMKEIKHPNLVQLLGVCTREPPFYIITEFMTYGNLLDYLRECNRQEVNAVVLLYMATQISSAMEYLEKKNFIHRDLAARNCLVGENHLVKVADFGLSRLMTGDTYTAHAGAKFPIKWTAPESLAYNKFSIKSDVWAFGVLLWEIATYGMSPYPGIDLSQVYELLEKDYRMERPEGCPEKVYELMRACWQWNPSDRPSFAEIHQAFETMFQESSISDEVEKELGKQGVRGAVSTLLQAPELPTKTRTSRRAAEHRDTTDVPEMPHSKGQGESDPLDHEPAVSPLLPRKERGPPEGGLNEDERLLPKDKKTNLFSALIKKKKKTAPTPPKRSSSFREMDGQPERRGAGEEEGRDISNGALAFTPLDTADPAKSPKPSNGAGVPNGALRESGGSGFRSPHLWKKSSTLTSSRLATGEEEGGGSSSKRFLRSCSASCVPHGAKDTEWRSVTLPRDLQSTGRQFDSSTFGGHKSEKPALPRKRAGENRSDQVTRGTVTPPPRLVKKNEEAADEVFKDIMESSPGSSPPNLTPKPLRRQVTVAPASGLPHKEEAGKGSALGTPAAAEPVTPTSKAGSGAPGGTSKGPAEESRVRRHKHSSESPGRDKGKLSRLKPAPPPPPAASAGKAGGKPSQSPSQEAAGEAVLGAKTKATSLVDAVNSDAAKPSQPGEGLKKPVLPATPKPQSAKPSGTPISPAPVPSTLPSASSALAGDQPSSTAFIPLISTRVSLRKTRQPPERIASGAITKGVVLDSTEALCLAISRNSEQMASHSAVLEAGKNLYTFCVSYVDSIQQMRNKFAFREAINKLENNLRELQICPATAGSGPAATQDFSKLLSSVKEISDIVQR

[8] = biological target: T1, BDNF/NT-3 growth factors receptor; test: Inhibition of BDNF-induced TrkB (unknown origin) activation transfected in human SH-SY5Y cells assessed as decrease in PLCgamma1 phosphorylation incubated for 6 hrs followed by BDNF addition further incubated for 30 mins by Western blot analysis; type: cell-based
In short: (§1)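 SH-SY5Y-TrkB stable transfectants were pretreated with 0–2.0 µM compound for 6 h, then given BDNF 10 ng/mL or none for 30 min. Lysates were run on 8–12% SDS-PAGE, blotted to PVDF and blocked in 5% BSA. Primary antibodies were applied overnight at 4 °C, then HRP secondary, with ECL detection. Phospho and total TrkB, PLC-γ1, Akt (Ser473, Thr308) and Erk were probed, with GAPDH as control.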
Target sequence in this assay (Q16620 32-822 limits assumed): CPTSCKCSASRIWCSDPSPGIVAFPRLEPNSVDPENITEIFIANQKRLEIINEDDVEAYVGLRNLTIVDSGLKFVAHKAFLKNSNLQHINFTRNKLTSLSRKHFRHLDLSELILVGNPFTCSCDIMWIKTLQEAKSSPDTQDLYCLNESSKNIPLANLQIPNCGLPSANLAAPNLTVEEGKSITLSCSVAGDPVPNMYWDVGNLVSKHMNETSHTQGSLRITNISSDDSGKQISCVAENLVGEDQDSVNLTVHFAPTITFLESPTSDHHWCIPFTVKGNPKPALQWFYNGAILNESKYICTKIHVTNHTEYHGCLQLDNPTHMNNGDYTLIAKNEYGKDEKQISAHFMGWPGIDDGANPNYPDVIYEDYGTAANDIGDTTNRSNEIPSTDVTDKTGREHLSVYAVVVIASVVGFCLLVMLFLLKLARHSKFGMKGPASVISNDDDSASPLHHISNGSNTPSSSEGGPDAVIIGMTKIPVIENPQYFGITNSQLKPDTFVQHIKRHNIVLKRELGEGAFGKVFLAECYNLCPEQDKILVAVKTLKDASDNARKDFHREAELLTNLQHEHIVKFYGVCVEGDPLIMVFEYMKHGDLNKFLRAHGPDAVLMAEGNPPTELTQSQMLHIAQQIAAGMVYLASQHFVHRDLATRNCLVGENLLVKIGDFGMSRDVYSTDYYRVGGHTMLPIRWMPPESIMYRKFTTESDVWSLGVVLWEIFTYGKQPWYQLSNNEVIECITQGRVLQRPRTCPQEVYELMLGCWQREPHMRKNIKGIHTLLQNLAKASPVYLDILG

[9] = biological target: T1, BDNF/NT-3 growth factors receptor; test: Inhibition of TrkB (unknown origin) transfected in human SH-SY5Y cells assessed as decrease in BDNF-induced TrkB phosphorylation at >=16 nM incubated for 6 hrs followed by BDNF addition further incubated for 30 mins by Western blot analysis; type: cell-based; in short: as §1
Target sequence in this assay (Q16620 32-822 limits assumed): as above

[10] = Effect on ERK phosphorylation in BDNF-induced human SH-SY5Y cells up to 2 uM preincubated for 6 hrs followed by BDNF addition and measured after 30 mins by Western blot analysis; type: cell-based; settings: 0.5 h
SH-SY5Y [11] = test: Inhibition of cell migration in human SH-SY5Y cells transfected with TrkB (unknown origin) assessed as reduction in BDNF-induced wound closure at 8 nM incubated for 24 hrs by bright field microscopy relative to control; type: functional
In short: (§2)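 SH-SY5Y-TrkB monolayers were grown to near confluence and scratched with a pipette tip, then washed with PBS. Cells were incubated 24 h in MEM/F-12 with 2% FBS, with or without BDNF 10 ng/mL and with compound. Three random fields were imaged by bright-field microscopy and % wound closure was measured. Run three times, each in triplicate.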

SH-SY5Y [12] = test: Inhibition of cell migration in human SH-SY5Y cells transfected with TrkB (unknown origin) assessed as reduction in BDNF-induced wound closure at 40 nM incubated for 24 hrs by bright field microscopy relative to control; type: functional; in short: as §2
SH-SY5Y [13] = test: Inhibition of cell migration in human SH-SY5Y cells transfected with TrkB (unknown origin) assessed as reduction in BDNF-induced wound closure at 200 nM incubated for 24 hrs by bright field microscopy relative to control; type: functional; in short: as §2
SH-SY5Y [14] = test: Inhibition of BDNF-induced cell migration in human SH-SY5Y cells transfected with TrkB (unknown origin) incubated for 24 hrs by crystal violet staining microscopy based transwell assay; type: functional
In short: (§3)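 Transwell migration: 1.5 X 10⁶ SH-SY5Y-TrkB cells in FBS-free medium containing 0, 8, 40 or 200 nM compound went in the top chamber. The bottom chamber held complete medium with or without BDNF 10 ng/mL. After 24 h at 37 °C, cells were methanol-fixed and stained with 0.25% crystal violet, and non-migrated cells were removed. Cells were counted in six random fields at 200X; mean of three independent experiments.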

SH-SY5Y [15] = test: Inhibition of BDNF-induced cell invasion in human SH-SY5Y cells transfected with TrkB (unknown origin) incubated for 24 hrs by crystal violet staining microscopy-based matrigel assay; type: functional
In short: (§4)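 Invasion through Matrigel chambers: 1.5 X 10⁶ SH-SY5Y-TrkB cells in FBS-free medium with 0, 8, 40 or 200 nM compound were placed on top. Complete medium with or without BDNF 10 ng/mL went below. After 24 h at 37 °C, cells were fixed in methanol and stained with 0.25% crystal violet, and top-surface cells were removed. Six random fields were counted at 200X; mean of three independent experiments.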

SH-SY5Y [16] = test: Inhibition of BDNF-induced cell migration in human SH-SY5Y cells transfected with TrkB (unknown origin) at 40 nM incubated for 24 hrs by crystal violet staining microscopy based transwell assay relative to control; type: functional; in short: as §3
SH-SY5Y [17] = test: Inhibition of BDNF-induced cell migration in human SH-SY5Y cells transfected with TrkB (unknown origin) at 200 nM incubated for 24 hrs by crystal violet staining microscopy based transwell assay relative to control; type: functional; in short: as §3
SH-SY5Y [18] = test: Inhibition of BDNF-induced cell invasion in human SH-SY5Y cells transfected with TrkB (unknown origin) at 8 nM incubated for 24 hrs by crystal violet staining microscopy-based matrigel assay relative to control; type: functional; in short: as §4
SH-SY5Y [19] = test: Inhibition of BDNF-induced cell invasion in human SH-SY5Y cells transfected with TrkB (unknown origin) at 40 nM incubated for 24 hrs by crystal violet staining microscopy-based matrigel assay relative to control; type: functional; in short: as §4
SH-SY5Y [20] = test: Inhibition of BDNF-induced cell invasion in human SH-SY5Y cells transfected with TrkB (unknown origin) at 200 nM incubated for 24 hrs by crystal violet staining microscopy-based matrigel assay relative to control; type: functional; in short: as §4
[21] = Drug concentration in Sprague-Dawley rat brain at 25 mg/kg, po administered via gavage incubated for 0.5 hrs by LC/MS-MS analysis; type: ADME, organism-based; settings: read-out: Ct
[22] = Plasma concentration in Sprague-Dawley rat at 25 mg/kg, po administered via gavage incubated for 0.5 hrs by LC/MS-MS analysis; type: ADME, organism-based
[23] = Plasma concentration in Sprague-Dawley rat at 25 mg/kg, po administered via gavage incubated for 2 hrs by LC/MS-MS analysis; type: ADME, organism-based
[24] = Plasma concentration in Sprague-Dawley rat at 25 mg/kg, po administered via gavage incubated for 8 hrs by LC/MS-MS analysis; type: ADME, organism-based
[25] = Ratio of drug concentration in brain to blood of Sprague-Dawley rat at 25 mg/kg, po administered via gavage incubated for 8 hrs by LC/MS-MS analysis; type: ADME, organism-based; settings: brain and blood, read-out: BBR
SH-SY5Y [26] = test: Neurotoxicity in human SH-SY5Y cells assessed as reduction in cell viability incubated for 72 hrs by CCK8 assay; type: toxicity, cell-based

## Cc1c(C#Cc2cnc3cnc(-c4ccc(N)cc4)cn23)cccc1C(=O)Nc1cc(CN2CCN(C)CC2)cc(C(C)C)c1
[1]
  Kp at 2 h: 6
[2]
  concentration at 8 h: 0.09 ng/mL
[3]
  concentration at 2 h: 0.355 ng/mL
[4]
  pIC50: 8.58
[5]
  pIC50: 7.98
[6]
  pIC50: 8.53
[7]
  pIC50: < 6.00
[8]
  inhibition: Dose-dependent effect
[9]
  inhibition: 100%
[10]
  Activity: Not Active
SH-SY5Y [11]
  inhibition at 0.008 µM: 50.1%
SH-SY5Y [12]
  inhibition at 0.04 µM: 76.6%
SH-SY5Y [13]
  inhibition at 0.2 µM: 77.5%
SH-SY5Y [14]
  inhibition: Dose-dependent effect
SH-SY5Y [15]
  inhibition: Dose-dependent effect
SH-SY5Y [16]
  inhibition at 0.04 µM: 53.3%
SH-SY5Y [17]
  inhibition at 0.2 µM: 82%
SH-SY5Y [18]
  inhibition at 0.008 µM: 9.1%
SH-SY5Y [19]
  inhibition at 0.04 µM: 61.9%
SH-SY5Y [20]
  inhibition at 0.2 µM: 85.5%
[21]
  concentration at 0.5 h: 0.078 ng/mL
[22]
  concentration at 0.5 h: 7.33 ng/mL
[23]
  concentration at 2 h: 33.2 ng/mL
[24]
  concentration at 8 h: 6.52 ng/mL
[25]
  Kp at 8 h: 8.3
SH-SY5Y [26]
  Activity: Non-Toxic
